This is an account of results in ChEMBL document CHEMBL1770136, “A class of novel N-isoquinoline-3-carbonyl-L-amino acid benzylesters: synthesis, anti-tumor evaluation and 3D QSAR analysis” (Eur J Med Chem, 2011).

Each structure is given as a SMILES string.

One data set concerns HL-60. As to the kind of experiment: Antiproliferative activity against human HL60 cells after 48 hrs by MTT assay. As to conditions: HL-60, 48 h. The data set is classed as functional, cell-based. An outline of the steps: (§1)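 MTT assay in 96-well cultures; HL-60 or HeLa cells at 1×10^4/ml in RPMI-1640 with 10% FCS, penicillin and streptomycin, 37 °C, 5% CO2. After 24 h, medium renewed with compound (final 1 mM to 1 nM) for 48 h, then renewed again for 4 h. Residue dissolved in DMSO, absorbance read; inhibition = (C−T)/C, IC50 computed.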
(Tetrazolium assays rely on reduction of a dye to a coloured formazan, in cell work by metabolically active cells.)

Another data set has as its system HeLa. As to the kind of experiment: Antiproliferative activity against human HeLa cells after 48 hrs by MTT assay. In kind it is functional, cell-based. An outline of the steps: as §1
For data set [1], the system named is CCRF S-180. The data set is described as follows: Antitumor activity against mouse S180 cells xenografted in ICR mouse assessed as tumor growth inhibition at 100 umol/kg/day, ip qd for 7 days measured 24 hrs after last dose relative to control. The data set is classed as functional. The note with it: CCRF S-180, ip. An outline of the steps:
(§2)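 Male ICR mice, 10–12 weeks old. S180 cells from serially passaged ascites; 1×10^7 viable cells in 0.2 ml saline injected subcutaneously at right oxter. Dosing began 24 h later, 10 per group. Daily i.p. dose of 100 µmol/kg in 0.2 ml saline for 7 days; saline and i.p. cytarabine as controls. Tumors excised and weighed 24 h after last dose; inhibition calculated versus saline group.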

The nature of data set [2]: Apparent permeability from apical to basolateral side of human Caco2 cells up to 120 mins by HPLC analysis. The note with it: Caco-2. The data set is classed as ADME, cell-based. An outline of the steps:
(§3)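 Caco-2 monolayers on polycarbonate transwell filters, TEER about 700 Ω cm², rechecked after each test. Compounds in HBSS at final 4 mM on the donor side, 37 °C. Receiver side sampled at 30, 60, 90 and 120 min and measured by HPLC. Papp = dQ/dt·1/(A·C0), area 1 cm²; n = 4.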

Data set [3] can be described thus: Apparent permeability from basolateral to apical side of human Caco2 cells up to 120 mins by HPLC analysis. The data set is classed as ADME, cell-based. The note with it: Caco-2. An outline of the steps:
as §3

The subject of data set [4] is Mus musculus. The data set is described as follows: Neurotoxicity in ICR mouse assessed as neurotoxic behavior at 15 to 540 mg/kg, po after 7 days. In kind it is toxicity, organism-based. Further details: dose 15-540 mg/kg, route oral. The note with it: in vivo, 168 h. An outline of the steps:
(§4)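 Healthy mice were given the compound orally at 15, 90 and 540 mg/kg and observed for 7 days for neurotoxic signs (tremor, twitch, jumping, tetanus, supination) and for deaths. Organs were examined by necropsy on day 7.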

The test system of data set [5] is CCRF S-180. The data set is described as follows: Antitumor activity against mouse S180 cells xenografted in ICR mouse assessed as decrease of tumor weight at 1 umol/kg, po qd for 7 days measured 24 hrs after last dose. The data set is classed as functional. An outline of the steps: (§5)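 S180 solid tumors started as 1×10^7 ascites-derived cells s.c. in male ICR mice, 10–12 weeks old. From 24 h, oral doses of 1, 10 or 100 µmol/kg/day in 0.2 ml saline for 7 days; oral saline negative control, i.p. cytarabine 100 µmol/kg positive control. Tumors weighed 24 h after last dose; n = 12 per table footnote.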

Data set [6] deals with Mus musculus. As to the kind of experiment: Acute toxicity in ICR mouse assessed as changes in organs at 15 to 540 mg/kg, po after 7 days by necropsy analysis. Further details: dose 15-540 mg/kg, route oral. The note with it: in vivo, 168 h. The data set is classed as organism-based. An outline of the steps: as §4
Data set [7] can be described thus: Acute toxicity in ICR mouse assessed as mouse survival at 540 mg/kg, po. The data set is classed as organism-based. As to conditions: in vivo, read-out: Activity. On the set-up: dose 540 mg/kg, route oral. The method, boiled down:
as §4

Data set [8] can be described thus: Acute toxicity in po dosed ICR mouse assessed as changes in organs after 7 days by necropsy analysis. In kind it is organism-based. As to conditions: in vivo. The method, boiled down:
as §4

The test system of data set [9] is CCRF S-180. The data set is described as follows: Antitumor activity against mouse S180 cells xenografted in ICR mouse assessed as decrease of tumor weight at 10 umol/kg, po qd for 7 days measured 24 hrs after last dose. In kind it is functional. An outline of the steps: as §5
Data set [10] concerns CCRF S-180. The data set is described as follows: Antitumor activity against mouse S180 cells xenografted in ICR mouse assessed as decrease of tumor weight at 100 umol/kg, po qd for 7 days measured 24 hrs after last dose. In kind it is functional. An outline of the steps: as §5
Data set [11] has as its system CCRF S-180. The data set is described as follows: Antitumor activity against mouse S180 cells xenografted in ICR mouse assessed as decrease of tumor weight at 100 umol/kg, ip qd for 7 days measured 24 hrs after last dose. In kind it is functional. The method, boiled down: as §2

For the compound `O=C(C[C@H](NC(=O)c1cc2ccccc2cn1)C(=O)OCc1ccccc1)OCc1ccccc1`, the IC50 (in general, the concentration that gives 50% inhibition) in the data set on HL-60 is 74 nM; with HeLa, 411 nM. The inhibition in vivo – broadly, how much of the control response was suppressed – at 100 µmol/kg in the data set with CCRF S-180 [1] came out at 37.5%.
On to `O=C(O)c1cc2ccccc2cn1`, for which, in [2], the Papp A→B – broadly, the apparent permeability from the apical to the basolateral side of a cell layer – at 2 h came to 9.47 ×10⁻⁶ cm/s. Further, the IC50 was determined as 949 nM in the data set with HL-60 and 1320 nM in the data set on HeLa. For the same compound, in data set [3], the Papp B→A – broadly, how fast a substance crosses the layer from the basolateral side – at 2 h was found to be 9.28 ×10⁻⁶ cm/s. Also, the inhibition in vivo at 100 µmol/kg in the data set on CCRF S-180 [1] turned out to be 11.5%.
Regarding `NCCCC[C@H](NC(=O)c1cc2ccccc2cn1)C(=O)OCc1ccccc1`, the IC50 with HL-60 amounted to 68.2 nM; with HeLa it was 196 nM. For the same compound, in the data set with CCRF S-180 [1], the inhibition in vivo at 100 µmol/kg was 17.1%.
On to `C[C@H](O)[C@H](NC(=O)c1cc2ccccc2cn1)C(=O)OCc1ccccc1`, for which the Activity entry with Mus musculus [4] is on record as “Non-toxic”; with CCRF S-180 [5] it was 1.315 g; in the data set on Mus musculus [6], “Non-toxic”; in the data set with CCRF S-180 [9], 1.184 g; in the data set on CCRF S-180 [10] it was 0.802 g. For the same compound, in data set [2], the Papp A→B at 2 h is 18.6 ×10⁻⁶ cm/s. Further, the figures for the IC50 in the data set on HL-60 and with HeLa were 62.2 nM and 98.7 nM, respectively. The apparent permeability from basolateral to apical (Papp B→A) at 2 h in data set [3] was determined as 7.05 ×10⁻⁶ cm/s. Also, the survival in [7] is 100%. In addition, in the data set with CCRF S-180 [1], the inhibition in vivo at 100 µmol/kg came to 54.4%. Also, in data set [8], the LD50 – broadly, the dose expected to kill half of the subjects tested – at 168 h was > 540 mg/kg.
In the case of `Nc1ccn([C@@H]2O[C@H](CO)[C@@H](O)[C@@H]2O)c(=O)n1` [CYTARABINE], the Activity in the data set on CCRF S-180 [11] is 0.814 g. Moreover, the inhibition in vivo at 100 µmol/kg with CCRF S-180 [1] is 54.8%.
Regarding `CC(C)C[C@H](NC(=O)c1cc2ccccc2cn1)C(=O)OCc1ccccc1`, the Activity entry with Mus musculus [4] is “Non-toxic”; with CCRF S-180 [5], 1.298 g; in the data set on Mus musculus [6], “Non-toxic”; with CCRF S-180 [9] it was 1.011 g; with CCRF S-180 [10] it was 0.938 g. The Papp A→B at 2 h in data set [2] was 17.2 ×10⁻⁶ cm/s. Also, the IC50 in the data set with HL-60 came to 72.8 nM; in the data set on HeLa it was 111 nM. Also, the Papp B→A at 2 h in data set [3] stood at 7.12 ×10⁻⁶ cm/s. For the same compound, the survival in data set [7] was determined as 100%. For the same compound, the inhibition in vivo at 100 µmol/kg in the data set with CCRF S-180 [1] is 47.1%. Besides, the 50% lethal dose (LD50) at 168 h in [8] was > 540 mg/kg.
Consider `O=C(N[C@@H](Cc1ccc(O)cc1)C(=O)OCc1ccccc1)c1cc2ccccc2cn1`, for which the half-inhibitory concentration (IC50) came to 99.9 nM in the data set with HL-60 and 508 nM in the data set on HeLa. In the data set on CCRF S-180 [1], the inhibition in vivo at 100 µmol/kg was determined as 28%.
Regarding `O=C(N[C@@H](Cc1c[nH]cn1)C(=O)OCc1ccccc1)c1cc2ccccc2cn1`, the figures for the IC50 in the data set with HL-60 and with HeLa were 87.6 nM and 263 nM, respectively. Also, the inhibition in vivo at 100 µmol/kg in the data set on CCRF S-180 [1] turned out to be 24.3%.
For the compound `O=C(CC[C@H](NC(=O)c1cc2ccccc2cn1)C(=O)OCc1ccccc1)OCc1ccccc1`, the IC50 turned out to be 83.6 nM in the data set with HL-60 and 214 nM in the data set with HeLa. The inhibition in vivo at 100 µmol/kg in the data set with CCRF S-180 [1] came to 25.2%.
Turning to `CSCC[C@H](NC(=O)c1cc2ccccc2cn1)C(=O)OCc1ccccc1`, the IC50 worked out at 44.9 nM in the data set with HL-60 and 309 nM in the data set on HeLa. In the data set on CCRF S-180 [1], the inhibition in vivo at 100 µmol/kg amounted to 39.6%.
With `NC(=O)C[C@H](NC(=O)c1cc2ccccc2cn1)C(=O)OCc1ccccc1`, the concentration for half-maximal inhibition (IC50) in the data set with HL-60 was 86.9 nM; in the data set on HeLa it was 216 nM. For the same compound, the inhibition in vivo at 100 µmol/kg in the data set on CCRF S-180 [1] was determined as 36.7%.
On to `CC[C@@H](C)[C@H](NC(=O)c1cc2ccccc2cn1)C(=O)OCc1ccccc1`, for which the IC50 in the data set on HL-60 came to 96.3 nM; in the data set on HeLa, 185 nM. Besides, the inhibition in vivo at 100 µmol/kg with CCRF S-180 [1] came to 20.9%.
In the case of `O=C(N[C@@H](Cc1c[nH]c2ccccc12)C(=O)OCc1ccccc1)c1cc2ccccc2cn1`, the results for the concentration for half-maximal inhibition (IC50) with HL-60 and with HeLa were 66.1 nM and 396 nM, respectively. The inhibition in vivo at 100 µmol/kg in the data set with CCRF S-180 [1] amounted to 36.9%.
On to `O=C(N[C@@H](CO)C(=O)OCc1ccccc1)c1cc2ccccc2cn1`, for which the half-maximal inhibitory concentration (IC50) in the data set on HL-60 amounted to 70.4 nM; in the data set with HeLa, 135 nM. The inhibition in vivo at 100 µmol/kg in the data set on CCRF S-180 [1] was 40.4%.
On to `O=C(OCc1ccccc1)[C@@H]1CCCN1C(=O)c1cc2ccccc2cn1`, for which the IC50 with HL-60 worked out at 53.4 nM; in the data set with HeLa it was 87.7 nM. Moreover, the Activity is listed as 1.661 g in the data set on CCRF S-180 [5], 1.243 g in the data set on CCRF S-180 [9] and 1.021 g with CCRF S-180 [10]. Besides, in the data set with CCRF S-180 [1], the inhibition in vivo at 100 µmol/kg was 44.5%.
For the compound `O=C(N[C@@H](Cc1ccccc1)C(=O)OCc1ccccc1)c1cc2ccccc2cn1`, the IC50 with HL-60 came to 91.8 nM; with HeLa it was 151 nM. Also, in the data set with CCRF S-180 [1], the inhibition in vivo at 100 µmol/kg came to 30.1%.
In the case of `O=C(CNC(=O)c1cc2ccccc2cn1)OCc1ccccc1`, the IC50 in the data set on HL-60 worked out at 57.4 nM; in the data set on HeLa, 195 nM. For the same compound, the inhibition in vivo at 100 µmol/kg in the data set on CCRF S-180 [1] turned out to be 16.1%.
In the case of `NC(=O)CC[C@H](NC(=O)c1cc2ccccc2cn1)C(=O)OCc1ccccc1`, the half-inhibitory concentration (IC50) amounted to 44.5 nM in the data set with HL-60 and 181 nM in the data set on HeLa. For the same compound, the inhibition in vivo at 100 µmol/kg in the data set with CCRF S-180 [1] was determined as 11.9%.
For `C[C@H](NC(=O)c1cc2ccccc2cn1)C(=O)OCc1ccccc1`, the half-maximal inhibitory concentration (IC50) in the data set on HL-60 worked out at 84.8 nM; in the data set with HeLa, 154 nM. Moreover, in the data set on CCRF S-180 [1], the inhibition in vivo at 100 µmol/kg worked out at 40.6%.
Take `CC(C)[C@H](NC(=O)c1cc2ccccc2cn1)C(=O)OCc1ccccc1`: the half-inhibitory concentration (IC50) in the data set on HL-60 turned out to be 78.9 nM; in the data set on HeLa, 118 nM. Further, the inhibition in vivo at 100 µmol/kg in the data set on CCRF S-180 [1] is 29.7%.
